Results taken from ChEMBL document CHEMBL1782029, “Synthesis and biological evaluation of N-substituted benzo[c]phenanthrolines and benzo[c]phenanthrolinones as antiproliferative agents” (Eur J Med Chem, 2011).
The source made the active and inactive calls. The rule behind the calls is not given here.

Assays:
[1] = molecular target: T1, DNA topoisomerase 1 (Homo sapiens) (UniProt P11387); test: Inhibition of human recombinant topoisomerase 1-mediated relaxation of supercoiled pUC19 DNA assessed as formation of nicked DNA at 1 to 50 uM using ethidium bromide staining by agarose gel electrophoresis
T1 sequence (whole entry): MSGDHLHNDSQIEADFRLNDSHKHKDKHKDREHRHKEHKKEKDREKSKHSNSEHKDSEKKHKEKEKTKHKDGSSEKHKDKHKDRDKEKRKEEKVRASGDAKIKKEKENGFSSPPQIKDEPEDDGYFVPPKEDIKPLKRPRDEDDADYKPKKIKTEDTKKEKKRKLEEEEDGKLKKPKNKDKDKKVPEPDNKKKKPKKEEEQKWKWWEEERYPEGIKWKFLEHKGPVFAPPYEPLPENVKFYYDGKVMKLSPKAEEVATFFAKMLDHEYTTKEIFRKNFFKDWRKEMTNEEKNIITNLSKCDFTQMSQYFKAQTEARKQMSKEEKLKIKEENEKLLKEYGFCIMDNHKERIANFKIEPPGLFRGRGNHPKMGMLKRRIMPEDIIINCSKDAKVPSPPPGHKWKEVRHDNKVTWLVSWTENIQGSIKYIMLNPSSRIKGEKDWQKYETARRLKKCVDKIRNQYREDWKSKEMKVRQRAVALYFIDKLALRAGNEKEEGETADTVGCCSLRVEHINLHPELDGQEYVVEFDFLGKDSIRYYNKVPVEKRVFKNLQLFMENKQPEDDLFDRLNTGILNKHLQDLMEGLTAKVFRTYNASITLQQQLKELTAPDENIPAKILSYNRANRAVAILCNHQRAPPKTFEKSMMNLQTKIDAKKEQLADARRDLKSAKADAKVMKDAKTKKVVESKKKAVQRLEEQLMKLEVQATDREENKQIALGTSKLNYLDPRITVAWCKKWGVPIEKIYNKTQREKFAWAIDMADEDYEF
Method in brief: (§1)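 Supercoiled pUC19 plasmid (130 ng) was incubated with 4 units of human recombinant Top1 at 37 °C for 45 min in relaxation buffer (50 mM Tris pH 7.8, 50 mM KCl, 10 mM MgCl2, 1 mM DTT, 1 mM EDTA, 1 mM ATP) with increasing compound concentrations. Products were resolved on 1% agarose at room temperature, 2 h at 120 V, then stained with ethidium bromide and imaged under UV.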

[2] = molecular target: T1, DNA topoisomerase 1 (Homo sapiens); test: Inhibition of human recombinant topoisomerase 1 assessed as cleavage of 117-mer DNA fragment at 0.5 to 5 uM using ethidium bromide staining by agarose gel electrophoresis analysis
Nucleic Acid = test: Binding affinity to 265 bp of 3'-end-radio-labelled DNA fragment at 0.5 to 5 uM treated 15 mins before Dnase 1-mediated digestion by footprinting assay; assay type: nucleic-acid assay
Method in brief: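 DNase I footprinting. It was equilibrated with compound for 15 min at 37 °C, then digested 3 min with DNase I (0.01 unit/ml) in 20 mM NaCl, 2 mM MgCl2, 2 mM MnCl2, pH 7.3. Samples were lyophilised, denatured at 90 °C and run on an 8% denaturing polyacrylamide gel.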

Calf thymus DNA [3] = test: Binding affinity to calf thymus DNA at 20 uM by UV-vis spectrophotometry analysis; assay type: nucleic-acid assay; settings: Bos taurus
Calf thymus DNA [4] = test: Binding affinity to calf thymus DNA by circular dichroism analysis; assay type: nucleic-acid assay; settings: Bos taurus
[5] = molecular target: T1, DNA topoisomerase 1 (Homo sapiens); test: Inhibition of camptothecin-induced poisoning effect of human topoisomerase 1 assessed as suppression of CPT-induced 117 bp DNA cleavage by SDS-PAGE analysis
HT-29 [6] = test: Cytotoxicity against human HT-29 cells after 72 hrs by MTS assay; assay type: functional, cell-based; settings: HT-29, 72 h
[7] = molecular target: DNA topoisomerase 2-alpha (Homo sapiens) (UniProt P11388); settings: 50 uM
Chain of DNA topoisomerase 2-alpha (Homo sapiens) (P11388 whole entry): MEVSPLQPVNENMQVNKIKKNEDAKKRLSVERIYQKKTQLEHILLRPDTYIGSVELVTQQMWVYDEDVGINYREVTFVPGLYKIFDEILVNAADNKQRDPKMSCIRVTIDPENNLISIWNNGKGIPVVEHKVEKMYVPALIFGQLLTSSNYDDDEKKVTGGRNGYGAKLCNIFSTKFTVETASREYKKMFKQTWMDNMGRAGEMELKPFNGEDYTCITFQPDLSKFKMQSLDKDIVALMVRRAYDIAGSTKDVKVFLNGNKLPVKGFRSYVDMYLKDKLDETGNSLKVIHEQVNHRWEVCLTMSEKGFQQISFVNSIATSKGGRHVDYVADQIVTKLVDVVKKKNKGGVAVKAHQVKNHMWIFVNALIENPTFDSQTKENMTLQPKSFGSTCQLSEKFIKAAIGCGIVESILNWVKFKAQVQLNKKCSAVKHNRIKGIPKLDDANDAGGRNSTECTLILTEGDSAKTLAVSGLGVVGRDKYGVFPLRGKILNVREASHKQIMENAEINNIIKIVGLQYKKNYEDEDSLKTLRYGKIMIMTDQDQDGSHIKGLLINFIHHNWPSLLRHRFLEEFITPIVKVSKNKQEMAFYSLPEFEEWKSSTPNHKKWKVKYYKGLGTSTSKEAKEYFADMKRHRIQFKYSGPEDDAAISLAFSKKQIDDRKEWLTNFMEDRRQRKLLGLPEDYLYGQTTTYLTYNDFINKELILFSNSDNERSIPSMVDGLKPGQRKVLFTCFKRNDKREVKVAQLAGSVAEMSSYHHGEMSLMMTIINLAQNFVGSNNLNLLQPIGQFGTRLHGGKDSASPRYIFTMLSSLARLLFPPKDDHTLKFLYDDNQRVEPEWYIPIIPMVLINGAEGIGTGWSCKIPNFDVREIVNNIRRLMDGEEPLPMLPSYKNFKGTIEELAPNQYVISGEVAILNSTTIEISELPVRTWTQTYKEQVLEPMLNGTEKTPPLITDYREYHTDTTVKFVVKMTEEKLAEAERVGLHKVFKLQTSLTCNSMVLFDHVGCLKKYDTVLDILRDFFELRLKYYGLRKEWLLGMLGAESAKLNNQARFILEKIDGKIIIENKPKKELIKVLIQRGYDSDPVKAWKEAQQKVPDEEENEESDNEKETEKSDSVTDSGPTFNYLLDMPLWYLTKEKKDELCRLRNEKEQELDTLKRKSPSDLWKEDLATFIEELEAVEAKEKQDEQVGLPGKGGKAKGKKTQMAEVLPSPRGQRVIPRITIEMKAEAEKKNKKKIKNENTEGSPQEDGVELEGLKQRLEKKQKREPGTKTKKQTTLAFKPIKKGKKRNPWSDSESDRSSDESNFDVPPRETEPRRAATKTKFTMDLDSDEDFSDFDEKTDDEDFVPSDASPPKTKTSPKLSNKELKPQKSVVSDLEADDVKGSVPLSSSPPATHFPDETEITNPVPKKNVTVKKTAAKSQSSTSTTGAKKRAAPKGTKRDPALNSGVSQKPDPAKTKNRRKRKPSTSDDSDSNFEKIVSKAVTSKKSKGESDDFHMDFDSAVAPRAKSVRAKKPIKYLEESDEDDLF

[8] = molecular target: DNA topoisomerase 2-alpha (Homo sapiens) (UniProt P11388); settings: 50 uM; remark: listed apart in the source
[9] = molecular target: DNA topoisomerase 2-alpha (Homo sapiens) (UniProt P11388); test: Inhibition of human topoisomerase 2 assessed as formation of nicked form of supercoiled pUC19 DNA at 50 uM after 45 mins using ethidium bromide staining by agarose gel analysis
[10] = molecular target: DNA topoisomerase 2-alpha (Homo sapiens) (UniProt P11388); test: Inhibition of human topoisomerase 2 assessed as formation of linear form of supercoiled pUC19 DNA at 50 uM after 45 mins using ethidium bromide staining by agarose gel analysis
[11] = molecular target: T1, DNA topoisomerase 1 (Homo sapiens); test: Inhibition of human recombinant topoisomerase 1-mediated relaxation of supercoiled pUC19 DNA assessed as formation of nicked DNA at 0.2 to 10 uM using ethidium bromide staining by agarose gel electrophoresis; method in brief: as §1
[12] = molecular target: T1, DNA topoisomerase 1 (Homo sapiens); test: Inhibition of human recombinant topoisomerase 1 assessed as cleavage of 117-mer DNA fragment at 20 to 50 uM using ethidium bromide staining by agarose gel electrophoresis analysis
[13] = molecular target: T1, DNA topoisomerase 1 (Homo sapiens); test: Inhibition of human recombinant topoisomerase 1-mediated relaxation of supercoiled pUC19 DNA assessed as formation of nicked DNA at 0.1 to 5 uM using ethidium bromide staining by agarose gel electrophoresis; method in brief: as §1
HT-29 [14] = test: Cell cycle arrest in human HT-29 cells at G2/M phase at 0.1 to 2.5 uM after 48 hrs using propidium iodide staining by FACS analysis; assay type: functional, cell-based
Method in brief: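 Exponentially growing HT-29 colon carcinoma cells (300,000 per well) were plated for 24 h, then exposed to 0.1, 1 or 2.5 µM compound for 48 h. Cells were fixed, stained with propidium iodide and analysed by flow cytometry (FACScan).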

`CN(C)CCCNc1nc2c3cccnc3ccc2c2cc3c(cc12)OCO3` was tested, and the “Topoisomerase 1 inhibition (active/inactive)” value [1] was “Active”, the inhibition [2] was “inactive” and the inhibition (Nucleic Acid) was “Active”. For the same molecule, the Activity (Calf thymus DNA [3]) was “Active”, the Activity (Calf thymus DNA [4]) was “Active” and the inhibition [5] was “Dose-dependent effect”. It also gave an IC50 (HT-29 [6]) of 1.73 µM.

`COc1cc([C@@H]2c3cc4c(cc3[C@@H](O[C@@H]3O[C@@H]5CO[C@@H](C)O[C@H]5[C@H](O)[C@H]3O)[C@H]3COC(=O)[C@H]23)OCO4)cc(OC)c1O` was tested, and the inhibition [7] was “Active” and the inhibition [8] was “Active”.

In the case of `CCN(CC)CCCNc1nc2c3cccnc3ccc2c2cc3c(cc12)OCO3`, the Activity (Calf thymus DNA [3]) is reported as “Active”, the inhibition [9] is reported as “inactive” and the inhibition [10] is reported as “inactive”. For the same molecule, the Activity (Calf thymus DNA [4]) was “Active”, the inhibition [5] was “Dose-dependent effect” and the IC50 (HT-29 [6]) was 1.83 µM. For the same molecule, the inhibition [11] was “Active” and the inhibition [12] was “inactive”.

With `COc1cc2c(NCCN(C)C)nc3c4ccncc4ccc3c2cc1OC` the inhibition (Nucleic Acid) was “Active”, the Activity (Calf thymus DNA [3]) was “Active” and the inhibition [9] was “inactive”. For the same molecule, the inhibition [10] was “inactive”, the “Top1 relaxation inhibition (qualitative call)” value [13] was “Active” and the Activity (Calf thymus DNA [4]) was “Active”. The Activity (HT-29 [14]) was “Active”, the inhibition [5] was “Dose-dependent effect” and the IC50 (HT-29 [6]) was 1.02 µM. The inhibition [11] was “Active” and the inhibition [12] was “inactive”.

With `CCN(CC)CCn1c(=O)c2cc(OC)c(OC)cc2c2ccc3cnccc3c21` the “Topoisomerase 1 inhibition (active/inactive)” value [1] was “Active”, the inhibition [2] was “inactive” and the Activity (Calf thymus DNA [3]) was “Active”. For the same molecule, the Activity (Calf thymus DNA [4]) was “Active”, the inhibition [5] was “Dose-dependent effect” and the IC50 (HT-29 [6]) was 1.82 µM.
